{"data": "Assay results collected from several papers", "effect on": "binding", "Tumor necrosis factor receptor superfamily member 9": "Tumor necrosis factor receptor superfamily member 9 (Homo sapiens, UniProt Q07011)", "MET": "Hepatocyte growth factor receptor (MET, Homo sapiens, UniProt P08581)", "note": "Each line is one published result; the experiments were not run side by side."}
{"SMILES": "CC(C)C[C@H](NC(=O)[C@@H]1CCCN1C(=O)[C@H](Cc1ccccc1)NC(=O)[C@H](CCC(=O)O)NC(=O)[C@@H](N)CC(N)=O)C(=O)N[C@@H](CS)C(=O)N[C@@H](CO)C(=O)N[C@@H](CC(C)C)C(=O)N1CCC[C@H]1C(=O)N[C@@H](CCC(=O)O)C(=O)NCC(=O)O", "target": "Ubiquitin carboxyl-terminal hydrolase 7 (USP7, Homo sapiens, UniProt Q93009)", "assay": "ITC", "conditions": "pH 8", "Kd": "118000 nM"}
{"SMILES": "CCCC[C@@H]1NC(=O)[C@H](Cc2ccc(O)cc2)NC(=O)[C@@H]2CCCN2C(=O)[C@H](CC(=O)O)NC(=O)[C@H](C)NC(=O)[C@H](Cc2ccccc2)NC(=O)[C@@H]2CSCCC(=O)N3CN(CN(C3)C(=O)CCSC[C@@H](C(=O)N[C@@H](C)C(N)=O)NC1=O)C(=O)CCSC[C@H](NC(C)=O)C(=O)N[C@@H](CC(C)(C)C)C(=O)N1CCC[C@H]1C(=O)N[C@@H](CCC(=O)O)C(=O)N[C@H](CCCCNC(=O)CCc1cn(CCOCCOCCOCCOCCOCCC(=O)NCCCC[C@H]3NC(=O)[C@H](Cc4cccc5ccccc45)NC(=O)[C@@H]4CCCN4C(=O)[C@@H](NC(C)=O)CSCCC(=O)N4CN5CN(C4)C(=O)CCSC[C@H](NC3=O)C(=O)N[C@@H](CCSC)C(=O)N[C@@H](CCCCNC(=N)N)C(=O)N[C@@H](CC(=O)O)C(=O)N[C@@H](Cc3c[nH]c4ccccc34)C(=O)N[C@@H](CO)C(=O)N[C@@H]([C@@H](C)O)C(=O)N3CCC[C@H]3C(=O)N3C[C@H](O)C[C@H]3C(=O)N[C@@H](Cc3c[nH]c4ccccc34)C(=O)N[C@H](C(N)=O)CSCCC5=O)nn1)C(=O)N1CCC[C@H]1C(=O)N[C@@H](Cc1ccc(O)cc1)C(=O)N2", "target": "Tumor necrosis factor receptor superfamily member 9", "assay": "SPR", "Kd": "4.3 nM"}
{"SMILES": "CCCN1CCc2cc(OC)cc3c2[C@H]1Cc1ccc(O)c(O)c1-3", "target": "D(2) dopamine receptor (Drd2, Rattus norvegicus, UniProt P61169)", "assay": "radioligand", "conditions": "cell membranes", "Kd": "2.21 nM"}
{"SMILES": "CCCC[C@@H]1NC(=O)[C@H](Cc2ccc(O)cc2)NC(=O)[C@@H]2CCCN2C(=O)[C@H](CC(=O)O)NC(=O)[C@H](C)NC(=O)[C@H](Cc2ccccc2)NC(=O)[C@@H]2CSCCC(=O)N3CN(CN(C3)C(=O)CCSC[C@@H](C(=O)N[C@@H](C)C(N)=O)NC1=O)C(=O)CCSC[C@H](NC(C)=O)C(=O)N[C@@H](CC(C)(C)C)C(=O)N1CCC[C@H]1C(=O)N[C@@H](CCC(=O)O)C(=O)N[C@H](CCCCNC(=O)CCc1cn(CCOCCOCCOCCOCCOCCC(=O)N[C@H]3CSCCC(=O)N4CN5CN(C4)C(=O)CCSC[C@H](NC(=O)CNC(=O)[C@H](Cc4ccccc4)NC(=O)[C@@H]4CCCN4C3=O)C(=O)N[C@@H](CCSC)C(=O)N[C@@H](CCCCNC(=N)N)C(=O)N[C@@H](CC(=O)O)C(=O)N[C@@H](Cc3c[nH]c4ccccc34)C(=O)N[C@@H](CO)C(=O)N[C@@H]([C@@H](C)O)C(=O)N3CCC[C@H]3C(=O)N3C[C@H](O)C[C@H]3C(=O)N[C@@H](Cc3c[nH]c4ccccc34)C(=O)N[C@H](C(N)=O)CSCCC5=O)nn1)C(=O)N1CCC[C@H]1C(=O)N[C@@H](Cc1ccc(O)cc1)C(=O)N2", "target": "Tumor necrosis factor receptor superfamily member 9", "assay": "SPR", "Kd": "3.7 nM"}
{"SMILES": "Cc1n[nH]c2c(-c3cn(C(C)c4ccccc4)c(=O)[nH]c3=O)cccc12 (stereo not shown)", "target": "MET", "Kd": "200 nM"}
{"SMILES": "CCCCC1(CCCCCCCCCCCCC(=O)O)OCC(C)(C)N1[O] (stereo not shown)", "target": "kcsA (Streptomyces lividans, UniProt P0A334)", "Kd": "100 to 1000 nM"}
{"SMILES": "CC(c1ccccc1)n1cc(-c2cc(F)cc3c(C#N)n[nH]c23)c(=O)[nH]c1=O (stereo not shown)", "target": "MET", "Kd": "79.4 nM"}
{"SMILES": "CCCC[C@@H]1NC(=O)[C@H](Cc2ccc(O)cc2)NC(=O)[C@@H]2CCCN2C(=O)[C@H](CC(=O)O)NC(=O)[C@H](C)NC(=O)[C@H](Cc2ccccc2)NC(=O)[C@@H]2CSCCC(=O)N3CN(CN(C3)C(=O)CCSC[C@H](NC(C)=O)C(=O)N[C@@H](CC(C)(C)C)C(=O)N3CCC[C@H]3C(=O)N[C@@H](CCC(=O)O)C(=O)N[C@H](CCCCNC(=O)CCc3cn(CCOCCOCCOCCOCCOCCC(=O)N[C@H]4CSCCC(=O)N5CN6CN(C5)C(=O)CCSC[C@H](NC(=O)[C@@H](CC(=O)O)NC(=O)[C@H](Cc5cccc7ccccc57)NC(=O)[C@@H]5CCCN5C4=O)C(=O)N[C@@H](CCSC)C(=O)N[C@@H](CCCCNC(=N)N)C(=O)N[C@@H](CC(=O)O)C(=O)N[C@@H](Cc4c[nH]c5ccccc45)C(=O)N[C@@H](CO)C(=O)N[C@@H]([C@@H](C)O)C(=O)N4CCC[C@H]4C(=O)N4C[C@H](O)C[C@H]4C(=O)N[C@@H](Cc4c[nH]c5ccccc45)C(=O)N[C@H](C(N)=O)CSCCC6=O)nn3)C(=O)N3CCC[C@H]3C(=O)N[C@@H](Cc3ccc(O)cc3)C(=O)N2)C(=O)CCSCCNC1=O", "target": "Tumor necrosis factor receptor superfamily member 9", "assay": "SPR", "Kd": "30 nM"}
{"SMILES": "CC(c1ccccc1Cl)n1cc(-c2cc(F)cc(F)c2)c(=O)[nH]c1=O (stereo not shown)", "target": "MET", "Kd": "39800 nM"}
{"SMILES": "CCCCC/C=C\\C/C=C\\C/C=C\\C/C=C\\CCCC(=O)O", "target": "Nuclear receptor subfamily 4 group A member 2 (Homo sapiens, UniProt P43354)", "assay": "fluorescence", "Kd": "58000 nM"}
